Data on nine molecules can be found in ChEMBL document CHEMBL5376013, “Design, synthesis and biological evaluation of novel morpholinopyrimidine-5-carbonitrile derivatives as dual PI3K/mTOR inhibitors” (RSC Med Chem, 2024).

Holding throughout (format): functional
Conditions in all cases: read-out: GI

One experiment concerns UACC-62. As to the kind of experiment: Antitumor activity against human UACC-62 cells assessed as growth inhibition at 10 uM relative to control. In a few lines:
(§1)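 Drug exposure 48 h at 37 °C, 5% CO2. Adherent cells fixed with cold TCA (10% final), suspension cells with TCA (16% final). Stained with 0.4% SRB in 1% acetic acid, dissolved in 10 mM Tris, A515. Growth relative to time-zero and untreated control.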

The next experiment deals with RPMI-8226. The experiment in a line: Antitumor activity against human RPMI-8226 cells assessed as growth inhibition at 10 uM relative to control. The method in brief:
(§2)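 After drug addition, plates were incubated 48 h at 37 °C under 5% CO2. Adherent cells were fixed with cold TCA (10% final, 60 min, 4 °C) and suspension cells with 16% final TCA. Staining used 0.4% SRB in 1% acetic acid, solubilized in 10 mM trizma, read at A515. Percent growth was calculated from time-zero, control and treated absorbances.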

Another experiment has as its system T47D. As to the kind of experiment: Antitumor activity against human T47D cells assessed as growth inhibition at 10 uM relative to control. The method in brief:
as §1

The next experiment deals with SK-MEL-28. The experiment in a line: Antitumor activity against human SK-MEL-28 cells assessed as growth inhibition at 10 uM relative to control. The method in brief: as §1
The test system of the next experiment is HT-29. The experiment in a line: Antitumor activity against human HT-29 cells assessed as growth inhibition at 10 uM relative to control. In a few lines:
as §2

In a further experiment the test system is KM12. The experiment in a line: Antitumor activity against human KM12 cells assessed as growth inhibition at 10 uM relative to control. In a few lines: as §2
The subject of a further experiment is NCI/ADR-RES. As to the kind of experiment: Antitumor activity against human NCI-ADR-RES cells assessed as growth inhibition at 10 uM relative to control. In a few lines:
as §2

For the next experiment, the system named is MDA-MB-468. The experiment in a line: Antitumor activity against human MDA-MB-468 cells assessed as growth inhibition at 10 uM relative to control. The method in brief: as §2
In another experiment the test system is CCRF-CEM. The experiment in a line: Antitumor activity against human CCRF-CEM cells assessed as growth inhibition at 10 uM relative to control. The method in brief: as §2
Another experiment deals with SW-620. As to the kind of experiment: Antitumor activity against human SW-620 cells assessed as growth inhibition at 10 uM relative to control. The method in brief: as §1
For the next experiment, the system named is Malme-3M. As to the kind of experiment: Antitumor activity against human Malme-3M cells assessed as growth inhibition at 10 uM relative to control. In a few lines:
as §2

A further experiment concerns ACHN. The experiment in a line: Antitumor activity against human ACHN cells assessed as growth inhibition at 10 uM relative to control. In a few lines:
as §2

Another experiment deals with NCI-H460. As to the kind of experiment: Antitumor activity against human NCI-H460 cells assessed as growth inhibition at 10 uM relative to control. The method in brief:
as §2

A further experiment relates to SN12C. The experiment in a line: Antitumor activity against human SN12C cells assessed as growth inhibition at 10 uM relative to control. The method in brief:
as §1

In the case of `CSc1nc(-c2ccc(Cl)cc2)c(C#N)c(N2CCOCC2)n1`, the inhibition of growth at 10 µM is below 1% in the experiment on UACC-62; 17.9% in the experiment on RPMI-8226; 33% in the experiment with T47D; below 1% with SK-MEL-28; 15.3% in the experiment with HT-29; below 1% in the experiment with KM12. The inhibition of growth at 10 µM with NCI/ADR-RES was 12%; in the experiment with MDA-MB-468, below 1%; in the experiment on CCRF-CEM, below 1%; with SW-620, below 1%; in the experiment with Malme-3M, 11%; in the experiment with ACHN, below 1%. Moreover, the inhibition of growth at 10 µM with NCI-H460 and in the experiment with SN12C was below 1% throughout.
Take `N#Cc1c(-c2ccc(Cl)cc2)nc(N/N=C2/C(=O)Nc3ccc(Cl)cc32)nc1N1CCOCC1`: the inhibition of growth at 10 µM in the experiment with UACC-62, in the experiment on RPMI-8226, with T47D, in the experiment on SK-MEL-28, in the experiment on HT-29 and with KM12 was below 1% each time. The inhibition of growth at 10 µM with NCI/ADR-RES is 11.7%; in the experiment on MDA-MB-468, below 1%; in the experiment with CCRF-CEM, below 1%; with SW-620 it was below 1%; in the experiment on Malme-3M it was 11.2%; with ACHN, below 1%. Besides, the inhibition of growth at 10 µM with NCI-H460 and in the experiment with SN12C was below 1% throughout.
Regarding `N#Cc1c(-c2ccc(Cl)cc2)nc(N/N=C2/C(=O)Nc3ccc(Br)cc32)nc1N1CCOCC1`, the inhibition of growth at 10 µM in the experiment with UACC-62, in the experiment with RPMI-8226, in the experiment on T47D, in the experiment on SK-MEL-28, in the experiment on HT-29 and in the experiment with KM12 was below 1% throughout. The inhibition of growth at 10 µM in the experiment on NCI/ADR-RES, with MDA-MB-468, in the experiment on CCRF-CEM, in the experiment with SW-620, in the experiment with Malme-3M and in the experiment with ACHN was below 1% each time. Further, the inhibition of growth at 10 µM in the experiment with NCI-H460 and with SN12C was below 1% throughout.
For the molecule `N#Cc1c(-c2ccc(Cl)cc2)nc(N/N=C/c2cccc([N+](=O)[O-])c2)nc1N1CCOCC1`, the inhibition of growth at 10 µM in the experiment with UACC-62 is 27.6%; in the experiment with RPMI-8226, 43.4%; with T47D it was 42%; in the experiment on SK-MEL-28, 10.2%; in the experiment on HT-29 it was below 1%; with KM12, below 1%. Moreover, the inhibition of growth at 10 µM in the experiment on NCI/ADR-RES is 17.5%; with MDA-MB-468, 26.1%; with CCRF-CEM, 25.3%; in the experiment with SW-620, below 1%; in the experiment with Malme-3M, below 1%; with ACHN, 21.3%. Further, the values for the inhibition of growth at 10 µM with NCI-H460 and with SN12C were 14.5% and 10.6%, respectively.
Take `Cc1cc(C)n(-c2nc(-c3ccc(Cl)cc3)c(C#N)c(N3CCOCC3)n2)n1`: the inhibition of growth at 10 µM was below 1% in the experiment with UACC-62; 15.4% in the experiment with RPMI-8226; 22.1% with T47D; below 1% in the experiment on SK-MEL-28; below 1% with HT-29; below 1% in the experiment with KM12. The inhibition of growth at 10 µM was 10.6% in the experiment with NCI/ADR-RES; below 1% in the experiment with MDA-MB-468; below 1% with CCRF-CEM; below 1% in the experiment on SW-620; below 1% with Malme-3M; 11.8% in the experiment on ACHN. In addition, the inhibition of growth at 10 µM is below 1% in the experiment on NCI-H460 and 12.8% in the experiment with SN12C.
As to `N#Cc1c(-c2ccc(Cl)cc2)nc(N2NC(=O)CC2=N)nc1N1CCOCC1`, the inhibition of growth at 10 µM is 86.2% in the experiment on UACC-62; below 1% in the experiment with RPMI-8226; below 1% in the experiment with T47D; below 1% with SK-MEL-28; below 1% in the experiment with HT-29; below 1% in the experiment with KM12. Also, the inhibition of growth at 10 µM in the experiment on NCI/ADR-RES was below 1%; in the experiment with MDA-MB-468, below 1%; in the experiment on CCRF-CEM, below 1%; in the experiment on SW-620 it was below 1%; in the experiment on Malme-3M, 58%; with ACHN, below 1%. Further, the inhibition of growth at 10 µM with NCI-H460 and in the experiment on SN12C was below 1% each time.
Regarding `N#Cc1c(-c2ccc(Cl)cc2)nc(N/N=C/c2cccc(Br)c2)nc1N1CCOCC1`, the inhibition of growth at 10 µM in the experiment with UACC-62 was below 1%; with RPMI-8226, 44%; with T47D it was 32.5%; in the experiment on SK-MEL-28, below 1%; in the experiment with HT-29, 71%; in the experiment on KM12, 19%. In addition, the inhibition of growth at 10 µM in the experiment on NCI/ADR-RES was below 1%; in the experiment on MDA-MB-468, 23.3%; in the experiment on CCRF-CEM, 49.7%; with SW-620, 68.5%; in the experiment with Malme-3M, below 1%; in the experiment on ACHN it was 28.5%. The inhibition of growth at 10 µM is 13.1% with NCI-H460 and below 1% with SN12C.
Take `CC1=NN(c2nc(-c3ccc(Cl)cc3)c(C#N)c(N3CCOCC3)n2)C(=O)C1`: the inhibition of growth at 10 µM was 21% in the experiment on UACC-62; 42.9% in the experiment on RPMI-8226; below 1% in the experiment on T47D; 12.9% with SK-MEL-28; below 1% in the experiment with HT-29; below 1% with KM12. Besides, the inhibition of growth at 10 µM was below 1% in the experiment with NCI/ADR-RES; below 1% in the experiment on MDA-MB-468; 14.1% with CCRF-CEM; 14.8% with SW-620; below 1% in the experiment on Malme-3M; 26.4% in the experiment with ACHN. Moreover, the inhibition of growth at 10 µM with NCI-H460 was below 1%; with SN12C it was 112%.
As to `CSc1nc(O)c(C#N)c(-c2ccc(Cl)cc2)n1`, the inhibition of growth at 10 µM in the experiment with UACC-62, in the experiment with RPMI-8226, with T47D, in the experiment on SK-MEL-28, with HT-29 and in the experiment on KM12 was below 1% throughout. The inhibition of growth at 10 µM in the experiment on NCI/ADR-RES, in the experiment with MDA-MB-468, in the experiment with CCRF-CEM, in the experiment with SW-620, in the experiment with Malme-3M and in the experiment with ACHN was below 1% in each case. Besides, the inhibition of growth at 10 µM in the experiment with NCI-H460 and with SN12C was below 1% each time.
